Assay outcomes: PubChem BioAssay, several laboratories
KLK5 inh – blocks human kallikrein 5 protease activity | 210,000 compounds, 0.59% hits | inhibition, % at 5 µM | recombinant hK5, fluorogenic AMC substrate cleavage | Q9Y337;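 active means inhibition of 40% or more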;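 further: 0% = enzyme controls without compound and 100% = no-enzyme blanks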
FXIa inh 1536 – blocks human coagulation factor XIa protease activity; 220,000 compounds, 0.14% hits; purified FXIa, Boc-Glu-Ala-Arg-AMC fluorogenic substrate; inhibition, % at 5 µM; AID 798;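 active means inhibition of at least 40%; inactive means inhibition below 40%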;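 further: fluorescence of freed AMC excited at 355 nm; 0% = enzyme without compound and 100% = no enzyme blank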
Target sequence (P03951 19-387 limits assumed): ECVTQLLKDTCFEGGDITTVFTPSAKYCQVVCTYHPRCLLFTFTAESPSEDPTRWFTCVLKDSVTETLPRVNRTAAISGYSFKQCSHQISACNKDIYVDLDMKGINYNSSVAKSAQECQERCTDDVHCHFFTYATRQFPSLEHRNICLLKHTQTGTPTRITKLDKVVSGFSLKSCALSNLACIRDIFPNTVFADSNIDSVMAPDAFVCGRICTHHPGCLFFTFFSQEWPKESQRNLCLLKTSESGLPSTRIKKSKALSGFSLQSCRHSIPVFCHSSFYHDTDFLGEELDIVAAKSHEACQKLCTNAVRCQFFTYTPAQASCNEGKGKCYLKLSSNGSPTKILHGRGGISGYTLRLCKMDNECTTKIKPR
Target sequence (P03951 388-625 limits assumed): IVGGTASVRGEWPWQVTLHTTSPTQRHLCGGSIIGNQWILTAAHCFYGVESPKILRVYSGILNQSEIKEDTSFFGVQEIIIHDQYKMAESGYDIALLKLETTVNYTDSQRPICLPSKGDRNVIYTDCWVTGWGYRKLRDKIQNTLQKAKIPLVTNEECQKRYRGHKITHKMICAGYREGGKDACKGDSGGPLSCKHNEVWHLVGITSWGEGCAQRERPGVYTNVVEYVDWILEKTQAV
Thrombin inh – thrombin (human) inhibition. P00734. alpha-thrombin, Boc-VPR-AMC fluorogenic substrate cleavage. inhibition, % at 5 µM. 220,000 compounds, 0.26% hits. AID 1046;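 active means inhibition at or above 40%; inactive means inhibition below 40%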;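 further: 0% = enzyme with no compound and 100% = wells without enzyme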
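signal = AMC fluorescence, 355/460 nm | material = human alpha-thrombin enzyme | control set = enzyme without compound as high, wells lacking enzyme as low | times = reaction at room temperature | read-out basis = percent inhibition scaled between no-compound controls and no-enzyme blanks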
FXIIa inh – blocks human coagulation factor XIIa protease activity. 220,000 compounds, 0.3% hits. inhibition, % at 5 µM. P00748. purified FXIIa, Boc-QGR-AMC fluorogenic substrate, 2 h; in the data active means inhibition above about 40%;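 further: 0% = enzyme with no compound and 100% = blank without enzyme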
EP2 mod – modulators of human EP2 prostaglandin E2 receptor | P43116 | EP2-expressing cells, cAMP HTRF FRET, PGE2 co-stimulation | induction, % at 25 µM | 260,000 compounds, 0.83% hits;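 active means compounds whose cAMP rise, as percent of the full-agonist control response, exceeds 60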;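 further: rat C6 glioma line stably carrying human EP2 under a CMV promoter; the protocol text gives 20 µM as final concentration; 100% = response of wells given 1 µM PGE2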
PGE2 EP2 inh – blocks the human prostaglandin E2 receptor EP2; P43116; C6 glioma cells expressing human EP2, cAMP TR-FRET; cells stimulated with saturating PGE2; inhibition, % at 25 µM; 260,000 compounds, 0.52% hits; AID 1422;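 active means percent inhibition above 40 after rounding to a whole number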;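 further: rat C6 glioma host cells with rolipram phosphodiesterase inhibitor present; the protocol text gives 20 µM as final concentration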
An asterisk follows results filed as active; . = no result shown. This is a sample that favours compounds with a hit; in the whole collection about 2.1% have one here.

SMILES	KLK5 inh	FXIa inh 1536	Thrombin inh	FXIIa inh	EP2 mod	PGE2 EP2 inh
Cc1ncc(C(=O)NCc2nc(-c3ccccc3)no2)c(C)n1	.	.	.	.	-25	2
CC1(C)N=C(N)N=C(N)N1c1cccc(CSc2ccccc2)c1	.	.	.	.	20	52*
C=CCSc1nc2c(c(=O)n(C)c(=O)n2C)n1Cc1ccccc1Cl	.	.	.	.	93*	8
CCC(C)NCCOc1cc(C)cc(C)c1C (stereo unspecified)	31	35	56*	.	8	17
NC(=O)c1c(N)sc2c1CCC2	17	8	20	41*	-12	4
O=C(COC(=O)c1cc(Br)ccc1O)Nc1cc(S(=O)(=O)N2CCCC2)ccc1Cl	-19	-8	45*	1	-5	12
O=C(COc1ccccc1Cl)Nc1ccc2c(c1)OCCO2	0	-7	-4	4	64*	18
COc1ccccc1NC(=O)C1CCCN(c2ncccn2)C1 (stereo unspecified)	.	.	.	.	19	14
COc1cccc(Nc2nc3ccccc3n3cnnc23)c1	64*	2	2	17	10	13
CCc1ccc(C2CC(c3ccccc3)Nc3nc(N)nn32)cc1 (stereo unspecified)	9	10	5	12	-8	7
COc1ccc(Cn2cnc3c(N)c(C)c(C)cc32)cc1	-1	-1	-12	7	2	6
Cn1c(SCC(=O)Nc2ccc(Cl)c(Cl)c2)nnc1C1CCCCC1	.	.	.	.	-37	16
Cc1ccc(-c2cc(C(=O)N/N=C/c3c[nH]c4ccccc34)[nH]n2)cc1	-12	16	-1	25	-78	58*
CCOC(=O)NC(=O)CSc1nc2ccc(OCC)cc2[nH]1	-8	2	3	22	-1	.
O=C(NC1CCCc2ccccc21)C1CCN(S(=O)(=O)c2ccccc2F)CC1 (stereo unspecified)	28	6	29	88*	-35	6
Cc1ccc(C)c(C2=CSC3=NCCN23)c1	80*	6	12	18	1	12
Cc1ccc(NC(=O)CN(c2ccccc2)S(=O)(=O)N(C)C)cc1C	43*	9	28	20	6	8
Cc1ccc2c(c1)C(O)CC1(CCN(CC(O)c3ccc(Cl)cc3)CC1)O2 (stereo unspecified)	.	.	.	.	-79	10
CCCCOc1ccc(/C(O)=C2/C(=O)C(=O)N(Cc3cccnc3)C2c2ccncc2)c(C)c1 (stereo unspecified)	-9	6	1	10	61*	20
O=C1c2[nH]nc(-c3ccccc3O)c2C(c2ccccc2)N1Cc1ccco1 (stereo unspecified)	0	2	2	16	13	10
O=C(c1ccccc1)N1C(=O)C(c2ccccc2)Oc2ccccc21 (stereo unspecified)	0	1	-11	2	81*	11
O=C(CSc1nc(C2CCCCC2)nc2ccccc12)N1CCCC1	2	-1	-6	7	15	2
O=C(c1cnn(C(=O)c2ccc(O)cc2)c1)c1ccccc1O	42*	2	12	18	16	4
COc1cc(NS(=O)(=O)c2ccc(NC(=S)NC(=O)c3sc4ccccc4c3Cl)cc2)nc(OC)n1	-26	9	-1	15	-3	126*
Cc1cccc(C)c1NC(=S)N(Cc1ccccc1)Cc1cccs1	-6	1	0	8	63*	9
SMILES	KLK5 inh	FXIa inh 1536	Thrombin inh	FXIIa inh	EP2 mod	PGE2 EP2 inh
CN(C1CCCCC1)S(=O)(=O)c1ccc(-n2cnnn2)cc1	3	-4	1	11	14	8
CCC1=NN(C(=O)Cc2ccc([N+](=O)[O-])cc2)C(O)(C(F)(F)F)C1 (stereo unspecified)	25	28	22	56*	4	8
CCc1ccc(-c2cc(C(=O)N/N=C/c3ccccn3)[nH]n2)cc1	-14	-6	17	2	-80	14
CC(=O)OCCCNc1cc(Sc2nc3ccccc3s2)c2nonc2c1[N+](=O)[O-]	-24	6	4	6	-21	41*
Cc1c(NC(=O)c2ccc(Br)o2)cccc1C(=O)O	6	19	1	45*	7	7
Cc1ncc(-c2ccncc2)c(C2CCCN(C(=O)CCn3c(=O)oc4ccccc43)C2)n1 (stereo unspecified)	.	.	.	.	-4	.
COc1ccc(C)cc1NC(=O)C1CCCN(S(=O)(=O)c2cnc[nH]2)C1 (stereo unspecified)	7	18	11	16	3	22
OCc1nc2ccccc2n1/N=C/c1cccs1	43*	16	15	17	-21	14
O=c1[nH]c(O)c(/C=C2/C=CC(c3ccc(Cl)cc3Cl)=N2)c(=O)[nH]1	.	.	.	.	0	1
COc1cc(NC(=O)c2cc(-c3ccccc3Cl)on2)c(OC)cc1Cl	.	.	.	.	-9	2
CN(C1=C(NC(=O)c2ccccc2)C(=O)c2ccccc2C1=O)C1CCS(=O)(=O)C1 (stereo unspecified)	-8	9	5	16	-59	44*
CCC(c1nnnn1C(C)(C)C)N(Cc1cc2cccc(C)c2[nH]c1=O)C1CCCCC1 (stereo unspecified)	.	.	.	.	23	9
COC(=O)c1c(NC(=O)CC2SC(N)=NC2=O)sc2c1CCC(C)C2 (stereo unspecified)	-22	-9	-7	-1	2	8
Cc1cc2cc3c(cc2n2c(=O)n(CC(=O)N4CCCC5CCCCC54)nc12)OCO3 (stereo unspecified)	.	.	.	.	-29	7
CCc1c(C)sc2nc(C(C)C)n3c(=O)n(Cc4cccnc4)nc3c12	.	.	.	.	19	.
Oc1ccc(NCc2ccccc2OCc2ccccc2F)cc1	-3	-3	-1	13	30	17
CCCC(c1nnnn1C(C)(C)C)N(Cc1ccc(C)cc1)Cc1cc2cc(C)ccc2[nH]c1=O (stereo unspecified)	.	.	.	.	22	6
CSc1ccccc1-c1n[nH]c(=S)o1	3	-1	-8	10	38	46*
Cc1ccc(NC(=O)c2ccc3ccccc3n2)cc1S(=O)(=O)N1CCOCC1	15	28	48*	24	-63	10
CCOCCCNC(=O)CSc1nnc2c3cc(CC)ccc3n(C)c2n1	.	.	.	.	-17	8
CCOC(=O)c1sc2nc3c(SCC(=O)O)cc(C(=O)c4ccccc4O)cn3c(=O)c2c1C	-12	-2	-2	5	54	1
COc1ccc2[nH]c(=O)c(C(c3nnnn3C3CCCC3)N3CCN(Cc4ccccc4)CC3)cc2c1 (stereo unspecified)	.	.	.	.	-3	17
Cc1nn(CC(=O)N(C)C)c(=O)c2cc3occc3n12	.	.	.	.	2	9
CN(Cc1ccon1)Cc1cn(C)nc1-c1cccc(Cl)c1	58*	31	23	23	18	7
